Screening results as filed in PubChem BioAssay.
Rows were chosen to be rich in hits. Some 2.1% of all compounds tested hit in one or more screens of this group.
M1 PAM: human M1 muscarinic receptor positive allosteric modulators, primary screen, CHO-K1 cells, Fluo-8 calcium fluorescence, 1536-well; Muscarinic acetylcholine receptor M1 (Homo sapiens), P11229; CHO-K1 hM1, ACh EC20; 0% = ACh EC20, 100% = maximal ACh; activation, % at 3 µM; 0.088% of 360,000 active; AID 588819, 2011; in the data active = activation above about 19%, passing the limit was not always enough
CHRM1 antagonist: human M1 muscarinic receptor antagonists, primary screen, CHO-K1 cells, Fluo-8 calcium fluorescence, 1536-well; CHO-K1 hM1, ACh EC80 antagonist; 1.3% of 360,000 active; Muscarinic acetylcholine receptor M1 (Homo sapiens), P11229; inhibition, % at 3 µM; AID 588852, 2011;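 active = percent inhibition above its own plate's cutoff, namely the mean of that plate's compound wells plus 3 SD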;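 note: peak over basal fluorescence ratio during 140 s after agonist addition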
CHRM5 agonist: human M5 muscarinic receptor agonists, primary screen, CHO-K1 cells, Fluo-8 calcium fluorescence; CHO-K1 hM5 cells; 0% DMSO wells, 100% maximal acetylcholine response; Muscarinic acetylcholine receptor M5 (Homo sapiens), P08912; activation, % at 3 µM; 0.19% of 360,000 active;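 active = activation above the run's mean over test compounds plus 3 SD, cut at about 23% in these data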;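 note: signal is peak over basal fluorescence ratio across the kinetic read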
Target sequence (P08912 whole entry, looked up): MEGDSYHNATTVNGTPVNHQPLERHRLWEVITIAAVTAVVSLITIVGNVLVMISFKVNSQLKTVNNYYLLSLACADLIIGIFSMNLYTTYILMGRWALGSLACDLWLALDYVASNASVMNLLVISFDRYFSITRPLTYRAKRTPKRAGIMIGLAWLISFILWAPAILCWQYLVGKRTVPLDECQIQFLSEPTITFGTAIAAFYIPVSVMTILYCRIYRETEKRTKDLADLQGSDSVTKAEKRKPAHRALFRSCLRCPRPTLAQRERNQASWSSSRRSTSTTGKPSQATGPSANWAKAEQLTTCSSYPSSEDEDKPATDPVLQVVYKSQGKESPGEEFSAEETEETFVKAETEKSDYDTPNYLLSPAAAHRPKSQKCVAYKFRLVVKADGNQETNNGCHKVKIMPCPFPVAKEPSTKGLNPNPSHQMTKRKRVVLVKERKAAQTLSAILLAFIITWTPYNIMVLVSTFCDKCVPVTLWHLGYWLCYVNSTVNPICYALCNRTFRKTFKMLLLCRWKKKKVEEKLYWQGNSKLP
CHRM1 agonist: human M1 muscarinic receptor agonists, primary screen, Fluo-8 calcium fluorescence, CHO-K1 cells, HTS; Muscarinic acetylcholine receptor M1 (Homo sapiens), P11229; CHO-K1 hM1, agonist mode; 0% DMSO, 100% acetylcholine EC100; activation, % at 3 µM; 0.33% of 360,000 active; AID 588814, 2011;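 active = activation above the run's mean compound activation plus 3 SD, cut at about 16% in these data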;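 note: peak over basal fluorescence ratio within a 140 s kinetic read after compound addition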
CHRM5 antagonist: human M5 muscarinic receptor antagonists, primary screen, CHO cells, Fluo-8 calcium fluorescence; AID 624040, 2012; 0.59% of 360,000 active; Muscarinic acetylcholine receptor M5 (Homo sapiens), P08912; inhibition, % at 3 µM; CHO-hM5 cells, ACh EC80;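 active = inhibition above a per-plate cutoff, the mean of that plate's test compounds plus 3 SD, cut at about 27% in these data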
CHRM5 PAM: human M5 muscarinic receptor positive allosteric modulators, primary screen, CHO-K1 cells, Fluo-8 calcium fluorescence. AID 624038, 2012. activation, % at 3 µM. 0.3% of 360,000 active. CHO-K1 hM5, ACh EC20 PAM; 0% = ACh EC20, 100% = ACh EC100;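 active = activation above the run cutoff, the mean activation of all test compounds plus 3 SD, cut at about 18% in these data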
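System: CHO-K1 hM5 cells. Reagent: acetylcholine, EC20 level. Compound dosing: single dose, 3 µM nominal final test concentration. Timing: Post-acetylcholine fluorescence recording 140 s. Detection: Fluo-8 calcium fluorescence. Read-out: % activation, ACh-normalized. Benchmarks: ACh EC20 and EC100 wells. Repeats: singlicate, one well per test compound.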
Numbers stand for hits; 0 = inactive.

SMILES	M1 PAM	CHRM1 antagonist	CHRM5 agonist	CHRM1 agonist	CHRM5 antagonist	CHRM5 PAM
O=C(Nc1cccnc1)Nc1cc(Cl)cc(Cl)c1	0	0	0	0	30	0
O=C(CN1CCN(c2ccc(F)cc2)CC1)N1N=CCC1c1ccccc1 (configuration not stated)	0	103	0	0	0	0
COCCNC(=O)C(c1ccc(C)o1)N(Cc1ccc(F)cc1)C(=O)Cn1nnc2ccccc21 (configuration not stated)	0	0	0	0	0	22.5
COC(=O)c1ccc(NC(=O)C(=O)N2CCN(C(=S)Nc3ccccc3OC)CC2)cc1	0	0	0	0	0	0
COc1ccc(CN2CCN(C(=O)c3cc(-c4cccnc4)nc4ccc(Cl)cc34)CC2)c(OC)c1OC	0	58	0	0	0	0
COc1ccc(Cn2cc(F)c(=O)n(CCC(C)C)c2=O)cc1[N+](=O)[O-]	0	0	0	0	0	0
COc1ccc(-n2c(SC(C)C(=O)Nc3ncc(Cl)cc3Cl)nc3ccccc32)cc1 (configuration not stated)	0	0	0	0	0	0
Cc1ccc(C(=O)c2coc3c2C(=O)C(=O)c2ccccc2-3)cc1	0	0	0	0	35.7	0
COc1cccc(-c2nn(C)c3sc(C(=O)N4CCOCC4)cc23)c1	0	0	0	0	0	0
O=C(/C=C/c1ccc(S(=O)(=O)NCc2ccco2)cc1)NCc1cccc(Cl)c1	0	0	0	0	32.4	0
CCCN(CC(=O)Nc1ccccc1C)C(=O)c1cccc(S(=O)(=O)N2CCc3ccccc3C2)c1	0	35	0	0	28	0
CN(C(=O)CCCN1CCCC1=O)C1CCCN(Cc2ccccc2F)C1 (configuration not stated)	0	81	0	0	0	0
Cc1ccc2c(c1)c(C)c(C)n2CC(O)CN1CCCCC1C (configuration not stated)	0	0	0	0	0	0
COC(=O)C(C(=O)OC)c1ccc(N)cc1	0	0	0	0	0	0
O=C(CN1CCN(C(c2ccccc2)c2ccccc2)CC1)N1CCN(c2ccccc2)CC1	0	81	0	0	0	0
CCN1CCN(C(=O)C2CCN(c3nnc(C)c4c(C)n(-c5ccc(C)cc5)nc34)CC2)CC1	0	0	0	0	0	0
CC(C)(CNC(=O)c1cccc(S(=O)(=O)Nc2ccc(SC(F)F)cc2)c1)N1CCOCC1	0	35	0	0	0	0
O=C(Nc1ccc(N2CCOCC2)c(Cl)c1)c1ccc(Br)o1	0	40.7	0	0	0	0
COc1ccc(NC(=O)Nc2nc(C(N)C3CCCCC3)cs2)cc1 (configuration not stated)	0	0	0	0	0	0
CC(O)(C#CCN1CCCCC1)c1ccccc1 (configuration not stated)	0	0	0	0	0	0
Cc1ccc(NC(=O)CN(C)CCOc2ccccc2)c([N+](=O)[O-])c1	0	0	0	0	0	0
CCN(CC(=O)Nc1ccccc1C(F)(F)F)C(=O)CN1C(=O)NC2(CCCCC2)C1=O	0	0	0	0	0	0
CCCCCCCCn1ccc(=N)cc1	0	0	0	0	0	20
CCCOC(=O)c1ccc(OCC(O)Cn2c(C)nc3ccccc32)cc1 (configuration not stated)	0	40	0	0	0	0
